# From PubChem BioAssay
# An excerpt weighted towards active compounds, which were near 0.86% of everything screened.
# Rtt109 Vps75 – inhibitors of C. albicans Rtt109/Vps75 HAT, primary screen, biochemical, ThioGlo CoA-SH fluorescence, plate reader; actives 0.16% (n = 330,000); Histone acetyltransferase RTT109 (Candida albicans (strain SC5314 / ATCC MYA-2876)), …; purified Rtt109/Vps75, 4 h; inhibition, % at 34.9 µM;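 active = inhibition of at least 50% in every replicate; inconclusive = best replicate reaches 50% inhibition but some replicates fall short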
# Target sequence (Q5AAJ8 whole entry, looked up): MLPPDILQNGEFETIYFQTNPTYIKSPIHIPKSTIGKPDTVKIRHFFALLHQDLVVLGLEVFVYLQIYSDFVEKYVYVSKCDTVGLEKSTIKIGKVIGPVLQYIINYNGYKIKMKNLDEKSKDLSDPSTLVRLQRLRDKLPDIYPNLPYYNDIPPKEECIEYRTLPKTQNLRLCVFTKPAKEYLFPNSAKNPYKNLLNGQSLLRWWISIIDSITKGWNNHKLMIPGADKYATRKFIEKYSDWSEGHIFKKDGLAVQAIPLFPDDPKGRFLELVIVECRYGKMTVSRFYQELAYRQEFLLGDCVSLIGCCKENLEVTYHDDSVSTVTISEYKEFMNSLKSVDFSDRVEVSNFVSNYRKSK
# ERAP1 HTS inh – human ERAP1 aminopeptidase inhibitors, primary screen, biochemical, single point, plate reader | recombinant ERAP1, Leu-AMC fluorescence, 60 min | actives 0.15% (n = 340,000) | inhibition, % at 10.7 µM | Endoplasmic reticulum aminopeptidase 1 (Homo sapiens), Q9NZ08;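 active = mean replicate inhibition of at least 30%, or all replicates individually reaching that 30% level; inactive = mean below 30% and not every replicate reaching it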;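 note: 0% = neutral control wells and 100% = L-leucinethiol positive control wells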
# MLL AF4-AF9 inh – inhibitors of AF4 peptide binding to AF9, primary screen, biochemical, AlphaScreen, biotin-AF4 peptide, FLAG-AF9, single point; inhibition, % at 10 µM; Protein AF-9 (Homo sapiens), P42568; actives 0.47% (n = 350,000);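 active = every replicate reaching a set inhibition limit, whatever the replicate mean, cut at about 25% in these data; inconclusive = mean inhibition reaches that limit but some replicates miss it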;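 note: 0% = plate neutral control median and 100% = total signal loss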
# S100A4 inh HTS – inhibitors of S100A4-myosin IIA peptide binding, primary screen, biochemical, fluorescence polarization, TAMRA-MyoIIA peptide; inhibition, % at 10.7 µM; actives 0.14% (n = 360,000);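 active = mean inhibition of at least 70% across replicates, with every replicate also reaching that level; inconclusive = mean inhibition reaches 70% but some replicates fall short; inactive = mean inhibition below 70%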
# Target sequence (P26447 whole entry, looked up): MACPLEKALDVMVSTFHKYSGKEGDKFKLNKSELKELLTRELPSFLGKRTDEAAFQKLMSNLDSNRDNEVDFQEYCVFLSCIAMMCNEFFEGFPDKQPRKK
#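 Material: human S100A4 monomer with TAMRA-labelled myosin IIA peptide; buffer or medium: HEPES pH 7.2 with CaCl2, KCl, NaCl, DTT, Triton; compound dosing: one concentration per compound; schedule: 5 min incubation before reading; benchmarks: neutral control DMSO, positive control TFP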
# miR122 inh – miR-122 Renilla sensor signal increase in Huh7, primary screen, miR-122 inhibitor project, cell-based, single point, plate reader | Huh7 miR-122 Renilla luciferase sensor, 48 h; neutral wells = 0, positive control = 100 | activation (reporter increase), % at 12.5 µM | actives 0.3% (n = 340,000) | AID 602342, 2012;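 active = mean replicate activation score at least 90 and every replicate individually at or above 90; inconclusive = only one of the two criteria met; inactive = neither criterion met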;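 note: higher luciferase means less miR-122 activity so hits act as miR-122 inhibitors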
# Active calls of the source: *; i = inactive; u = inconclusive; x = not tested or not shown; ! = not active in a repeat; [ ] = dose if it differs, or a comment.
SMILES,Rtt109 Vps75,ERAP1 HTS inh,MLL AF4-AF9 inh,S100A4 inh HTS,miR122 inh
Nc1ccc(N=Nc2ccccc2O)c(N)c1,x,7.8,49.3*,1.4,-7.9
CSc1cccc(NS(=O)(=O)c2cc(Br)cnc2N)c1,0.0,2.7,0.9,-1.8,106.0*
Cc1ccc(S(=O)(=O)N[C@H]2C=C[C@H](CC(=O)O)O[C@@H]2CO)cc1,x,3.7,0.1,121.6*,x
Cc1ccc(S(=O)(=O)N[C@H]2C=C[C@@H](CC(=O)NC3CCCCC3)O[C@@H]2CO)cc1,x,-2.9,-0.7,94.9*,x
CCN(CC)C(=O)c1ncn2c1C(=O)NC[C@H]2C,x,-4.2,0.2,3.2,x
O=C(CSc1n[nH]c(-c2ccccc2Cl)n1)NC1CCCCC1,51.0*,-2.6,0.2,-2.7,0.8
COc1ccc(Cl)cc1C(Nc1cccnc1)c1ccc2cccnc2c1O (stereo unspecified),-9.8,4.9,25.7*,-4.3,15.0
C[C@H](CO)N1C[C@H](C)[C@@H](CN(C)CC2CCOCC2)Oc2ncc(C#Cc3ccncc3)cc2C1=O,x,2.2,-6.8,-39.0,0.4[16.7 µM]
Cc1ccc(N(CC(=O)NCc2cccs2)S(=O)(=O)c2cccs2)cc1,-3.8,x,x,x,181.6*
C[C@@H]1CN([C@@H](C)CO)C(=O)c2cccc(NC(=O)C3CCOCC3)c2O[C@H]1CN(C)C,x,1.1,-1.2,-3.5,-2.6[16.7 µM]
C[C@@H]1CN([C@@H](C)CO)C(=O)Cc2cc(N(C)C)ccc2O[C@H]1CN(C)Cc1ccc(C(=O)Nc2ccccc2N)cc1,x,1.8,15.3,u,113.2*[16.7 µM]
CCCN(C(=O)c1cccc(S(=O)(=O)N2CCN(Cc3ccccc3)CC2)c1)C1CCS(=O)(=O)C1 (stereo unspecified),5.0,0.2,6.3,-1.4,-7.7
C#CCOCCOCCOCCNc1nc(N2CCN(C(=O)CCCCCCCCCCNC(=O)[C@H]([C@@H](C)CC)n3cc(CCCCN=C(N)N)nn3)CC2)nc(N2CCN(C(=O)CCCCCCCCCCNC(=O)[C@H](CO)n3cc(CCCCCN)nn3)CC2)n1,87.1*,x,x,x,-9.2
FC(F)(F)c1cccc(NC(=S)NCCc2ccccn2)c1,0.7,x,x,x,249.4*
CCCCCCCCCCC(C(=O)O)C1(C(=O)O)CCC(=O)O1 (stereo unspecified),x,38.5*,-2.3,-3.4,4.8
CCC(=O)N1[C@H](CO)[C@H](c2ccccc2)[C@@H]1CN(CC)C(=O)c1cccc(F)c1,x,x,-3.4,-10.6,250.0*[16.7 µM]
O=C(Nc1ccc(Cl)cc1)N[C@H]1CC[C@@H](CCn2cc(-c3ccccc3F)nn2)O[C@@H]1CO,x,-2.5,-1.0,-6.7,x
Cc1c(F)cccc1NC(=O)CCCCCC1NC(=O)NC1C (stereo unspecified),4.2,-1.0,89.7*,-1.5,-8.7
C[C@@H]1CCCCO[C@@H](CN(C)CC2CCCCC2)[C@H](C)CN([C@@H](C)CO)C(=O)c2cc(NC(=O)c3ccccc3)ccc2O1,x,2.8,10.2,u,-11.4[16.7 µM]
Nc1nc2ccc(S(=O)(=O)N3CCCCC3)cc2s1,151.9*,11.9,-6.7,-1.2,11.3
C[C@H]1CN([C@@H](C)CO)C(=O)c2cccc(NS(C)(=O)=O)c2O[C@H]1CN(C)C(=O)Nc1ccc(F)cc1,x,-5.2,-3.0,14.4,5.6[16.7 µM]
COc1ccc(S(=O)(=O)Nc2cccc3c2O[C@H](CN(C)C(=O)NC2CCCCC2)[C@H](C)CN([C@H](C)CO)C3=O)cc1,x,-2.3,9.1,-8.7,2.4[16.7 µM]
CC(=O)c1cccc(NC(=O)C(C)N2CCc3ccccc3C2)c1 (stereo unspecified),0.0,-0.8,-100.5,-36.6,128.3*
COc1ccc(Nc2ccc(Cl)nn2)cc1,-2.0,-6.5,43.1*,-2.1,-4.1
C[C@@H]1CN([C@@H](C)CO)C(=O)Cc2cc(NC(=O)CCCN(C)C)ccc2O[C@@H]1CN(C)Cc1ccc(Oc2ccccc2)cc1,x,-1.7,28.5*,-1.4,x
SMILES,Rtt109 Vps75,ERAP1 HTS inh,MLL AF4-AF9 inh,S100A4 inh HTS,miR122 inh
C[C@@H]1CCCCO[C@H](CN(C)Cc2ccc3c(c2)OCO3)[C@H](C)CN([C@@H](C)CO)C(=O)c2cc(NC(=O)Nc3ccc4c(c3)OCO4)ccc2O1,x,0.0,27.2*,-13.3,4.2[16.7 µM]
O=S(=O)(c1ccc(F)cc1)N1C[C@@H]2[C@H](c3ccccc31)[C@H](CO)N2Cc1ccccc1Cl,x,3.2,1.2,0.8,21.4[16.7 µM]
C[C@@H]1CCCCO[C@@H](CN(C)C(=O)Nc2cccc3ccccc23)[C@H](C)CN([C@@H](C)CO)C(=O)c2cc(NC(=O)C3CCCCC3)ccc2O1,x,-4.3,-3.2,116.7*,-12.6[16.7 µM]
C[C@@H]1CN([C@@H](C)CO)C(=O)c2cc(C#Cc3ccccc3F)cnc2O[C@@H]1CN(C)C(=O)Cc1cccnc1,x,1.5,-1.1,5.5,x
C[C@@H]1CN([C@@H](C)CO)C(=O)Cc2cc(NC(=O)Nc3ccc(F)cc3)ccc2O[C@H]1CN(C)Cc1ccc(Oc2ccccc2)cc1,x,2.3,0.1,-0.4,-9.6[16.7 µM]
COc1cc(C(c2nnnn2C(C)(C)C)N2CCN(c3nc4ccccc4s3)CC2)ccc1O (stereo unspecified),65.8*,x,x,x,-5.1
COCC(=O)N1[C@@H](CO)[C@@H](c2ccccc2)C12CN(C(=O)NC1CCCCC1)C2,x,-0.2,-2.7,-2.7,x
COc1cccc(-c2ccc([C@H]3[C@@H](CO)N4C(=O)CN(C(=O)C5CCC5)C[C@@H]34)cc2)c1,x,0.2,-5.3,-1.5,x
COC(=O)c1sc(N)c(C(=O)OC)c1CSc1nnc(-c2ccccc2Cl)n1C,-0.9,x,x,x,103.7*
CNC(=O)C[C@@H]1CC[C@H]2[C@@H](COc3ccc(NC(=O)Nc4c(C)noc4C)cc3C(=O)N2C)O1,x,x,x,x,41.7[16.7 µM]
C[C@@H]1CCCCO[C@@H](CN(C)C(=O)Nc2ccc3c(c2)OCO3)[C@@H](C)CN([C@H](C)CO)C(=O)c2cc(NC(=O)Nc3ccc(F)cc3)ccc2O1,x,-5.8,-1.3,7.3,3.0[16.7 µM]
C[C@@H]1CCCCO[C@H](CN(C)Cc2ccc3c(c2)OCO3)[C@@H](C)CN([C@H](C)CO)C(=O)c2cc(NC(=O)Nc3ccc4c(c3)OCO4)ccc2O1,x,1.2,4.3,-4.2,1.7[16.7 µM]
CN(C)Cc1ccccc1CNC(=O)c1cccc(S(=O)(=O)Nc2ccc3c(c2)OCO3)c1,x,-5.3,9.7,1.6,116.8*
COc1cccc(S(=O)(=O)N[C@H]2C=C[C@@H](CC(=O)NCc3ccc(Cl)cc3)O[C@@H]2CO)c1,x,0.0,0.4,-4.0,x
COc1cc(OC)cc(C(=O)Nc2cccc(-c3ccc(N4CCOCC4)nn3)c2)c1,8.8,0.6,-11.5,-0.6,-5.6
Cc1ccc(C)c(S(=O)(=O)N/N=C/c2ccc(F)cc2)c1,2.1,-7.3,-2.0,-2.4,x
Cc1ccc(S(=O)(=O)N(C)C[C@H]2OCCCC[C@@H](C)Oc3ccc(NS(=O)(=O)c4ccc(Cl)cc4)cc3C(=O)N([C@@H](C)CO)C[C@@H]2C)cc1,x,1.0,9.3,-5.1,2.5[16.7 µM]
CC1CCCC(NS(=O)(=O)c2ccc3c(c2)OCCO3)C1C (stereo unspecified),13.5,x,x,x,u
C[C@@H]1CN([C@H](C)CO)C(=O)c2cc(NC(=O)Cn3cnnn3)ccc2O[C@@H]1CN(C)C(=O)Nc1ccc(F)cc1,x,1.4,0.2,-2.0,3.2[16.7 µM]
CCc1ccc(OC)c(S(=O)(=O)Nc2ccccc2C)c1,8.7,1.0,-1.9,1.3,114.9*
CCOc1cc(-c2sc(Nc3cc(C)ccc3OC)n[n+]2-c2ccccc2)ccc1OC,-1.3,1.6,15.5,9.4,13.0
CCNC(=O)C[C@@H]1CC[C@@H]2[C@@H](COc3ccc(NS(C)(=O)=O)cc3C(=O)N2C)O1,x,-0.2,-1.9,0.1,0.0[16.7 µM]
